Laboratory results: ChEMBL document CHEMBL1134471, “Antimycobacterial activity of substituted isosteres of pyridine- and pyrazinecarboxylic acids. 2” (2001)
Where “and” joins values, the source holds several entries; their conditions need not be identical. Identical values can stand only once.

These compounds were tested on Mycobacterium tuberculosis (assay: Minimum inhibitory concentration against Mycobacterium tuberculosis H37Rv (ATCC 27294) in BACTEC 6A medium).
Assay type: functional
In short: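 M. tuberculosis H37Rv ATCC 27294 tested in the BACTEC 460 radiometric system in BACTEC 6A medium. Percent inhibition = 1 − (growth index of test sample / growth index of control) × 100. MIC taken as the lowest concentration inhibiting 99% of the inoculum.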

SMILES	MIC
Sc1nc(-c2cccnc2)no1	> 1600 µM and > 286 µg/mL
CC(C)(C)C(=O)OCn1c(-c2ccncc2)noc1=O	50 µM and 14 µg/mL
O=c1oc(-c2cccnc2)ns1	25 µM and 4.5 µg/mL
NC(=O)c1cnccn1 [PYRAZINAMIDE]	400 µM and 49 µg/mL
CC(C)(C)C(=O)OCn1c(-c2cccnc2)noc1=O	100 µM and 28 µg/mL
Oc1nc(-c2cnccn2)no1	800 µM and 131 µg/mL
CC(C)(C)C(=O)OCSc1nc(-c2ccncc2)no1	200 µM and 59 µg/mL
NNC(=O)c1ccncc1 [ISONIAZID]	0.15 µM and 0.018 µg/mL
Sc1nc(-c2ccncc2)no1	> 1600 µM and > 286 µg/mL
O=c1oc(-c2ccncc2)ns1	50 µM and 9 µg/mL
CC(C)(C)C(=O)OCn1c(-c2cnccn2)noc1=O	200 µM and 56 µg/mL
Sc1nc(-c2cnccn2)no1	1600 µM and 288 µg/mL
Oc1nc(-c2ccncc2)no1	> 1600 µM and > 261 µg/mL
CC(C)(C)C(=O)OCSc1nc(-c2cnccn2)no1	400 µM and 118 µg/mL
Oc1nc(-c2cccnc2)no1	> 1600 µM and > 261 µg/mL
O=c1oc(-c2cnccn2)ns1	25 µM and 4.5 µg/mL
CC(C)(C)C(=O)OCSc1nc(-c2cccnc2)no1	200 µM and 59 µg/mL
CC(C)(C)C(=O)OCn1nnnc1-c1cnccn1	50 µM and 13 µg/mL
